# Screening data: PubChem BioAssay, Johns Hopkins Ion Channel Center
# This is a sample that favours compounds with a hit; in the whole collection about 3.7% have one here.
# KCNQ1 inh = blocks the human KCNQ1 potassium channel | P51787 | CHO-K1 KCNQ1, FluxOR thallium flux fluorescence; active compounds read high | B-score at 10 µM | hit rate 1.3% among 310,000 | AID 2642;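 active = compounds whose thallium flux B-score, printed positive for inhibition, exceeds three library SD while starting fluorescence stays within three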;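 note: channel opened by potassium depolarization with thallium stimulus after 20 min compound exposure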
# Kir21 inh = Kir2.1 (mouse) channel inhibition. P35561. HEK293-Kir2.1, FluxOR thallium flux fluorescence; active compounds read low. B-score at 10 µM. hit rate 0.85% among 310,000. AID 1672;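 active = fluorescence ratio B-score at or below minus 3 SD of library scores, with starting-brightness B-score within 2 SD, cut at about -4.2 in these data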;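 note: channel flux triggered by added potassium and thallium sulfate stimulus; B-score of peak minus minimum fluorescence over baseline after thallium stimulus; more negative B-score means stronger Kir2.1 block with less thallium influx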
# KCNK3 inh = human KCNK3 channel inhibition, primary screen | hit rate 0.84% among 340,000 | AID 602410 | B-score at 10 µM | CHO-KCNK3 thallium flux, FluxOR fluorescence; active compounds read low | O14649;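 active = B-score under library mean minus 4 SD, starting fluorescence ratio at most library mean plus 5 SD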;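 note: more negative B-score means stronger inhibition of thallium flux through KCNK3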
# Target sequence (O14649 whole entry, looked up): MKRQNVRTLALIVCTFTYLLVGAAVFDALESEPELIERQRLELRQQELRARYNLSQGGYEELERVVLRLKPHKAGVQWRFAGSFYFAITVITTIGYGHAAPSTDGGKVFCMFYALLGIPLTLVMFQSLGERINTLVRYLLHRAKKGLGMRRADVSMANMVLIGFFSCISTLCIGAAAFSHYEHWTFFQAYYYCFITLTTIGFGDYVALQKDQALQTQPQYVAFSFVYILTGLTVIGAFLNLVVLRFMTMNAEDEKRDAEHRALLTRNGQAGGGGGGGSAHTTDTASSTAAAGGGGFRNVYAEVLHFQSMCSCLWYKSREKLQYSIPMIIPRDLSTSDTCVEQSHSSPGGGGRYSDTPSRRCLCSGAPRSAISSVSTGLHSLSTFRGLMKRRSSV
# KCNK9 inh = inhibitors of human KCNK9 two-pore domain potassium channel. B-score at 10 µM. HEK293 KCNK9, FluxOR thallium flux fluorescence; active compounds read low. hit rate 1.2% among 310,000. Q9NPC2. AID 488922;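 active = ratio B-score over 3 SD below the library mean, with starting fluorescence within 5 SD of its mean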;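 note: negative B-score means less thallium flux so channel inhibition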
# KCNQ1 act = human KCNQ1 channel potentiation or activation | P51787 | CHO-K1 KCNQ1, thallium flux FluxOR fluorescence; active compounds read high | B-score at 10 µM | hit rate 0.35% among 310,000 | AID 2648;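 active = fluorescence ratio B-score, a plate-corrected score, at least three library SD, with initial intensity B-score within 5 SD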
#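 Assay system: CHO-K1 cells stably expressing KCNQ1; Medium: assay buffer with matched DMSO; Also added: K+/Tl+ depolarizing stimulus; Dosing: single dose; Timing: dye 90 min, compound 20 min, room temperature; Measured by: kinetic FluxOR thallium fluorescence, 10-s 1-Hz baseline, 110-s post-stimulus read; Read-out: peak-minus-minimum fluorescence over initial fluorescence, negative-control normalized, B-scored.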
# hERG protect = hERG (human) protection from proarrhythmic block; CHO-hERG, FluxOR thallium flux, dofetilide IC70 present; activation (rescue from dofetilide block), less the hit threshold, % at 10 µM; hit rate 0.51% among 310,000; Q12809; AID 1511;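 active = activation above the mean of controls blocked by dofetilide plus 5 SD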;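 note: thallium influx through hERG after potassium depolarization seen as dye fluorescence rise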
# KCNK9 inh conf = confirmation of human KCNK9 potassium channel inhibitors; HEK293 KCNK9 cells, FluxOR thallium flux fluorescence; shares compounds with KCNK9 inh; hit rate 43% among 4,900; inhibition, % at 10 µM;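 active = thallium signal inhibited by more than 5 SD of the compound-free buffer control wells, on both duplicate plates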;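 note: 0% = assay buffer control wells without compound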
# Kir21 sel = mouse Kir2.1 off-target activity of KCNK9 modulators | shares compounds with KCNK9 inh | hit rate 4% among 4,900 | Kir2.1 cells, FluxOR thallium flux fluorescence | inhibition, % at 10 µM;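 active = thallium signal drop more than 5 SD beyond the mean of the no-compound control wells, seen in both duplicate plates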;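 note: signal is fluorescence rise after thallium addition divided by baseline fluorescence; plate controls were assay buffer only for no effect and full block by chlorpromazine control for full effect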
# KCNK9 uninduced = second check of KCNK9 modulator effects in non-induced HEK293 cells. shares compounds with KCNK9 inh. FluxOR thallium flux. inhibition, % at 10 µM. hit rate 40% among 4,900. AID 492997;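 active = thallium signal drop beyond 5 SD of the untreated control mean, on both duplicate plates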;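 note: plate controls were buffer only IC0 wells for no effect and SID17386958 at its maximal inhibitory level for full effect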
# KCNK3 confirm = human KCNK3 channel inhibition, confirmation assay | ratio percent of control, % at 10 µM | AID 651638 | shares compounds with KCNK3 inh | CHO-KCNK3 thallium flux, FluxOR fluorescence; 0% buffer, 100% carvedilol maximal block | hit rate 99% among 2,400;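 active = ratio percent of control, averaged over triplicates, above buffer control mean plus 5 SD, cut at about 64% in these data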;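 note: ratio is the fluorescence rise from min to max over baseline after thallium stimulus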
# KCNK3 noninduced = KCNK3 inhibitor counter-screen hit in non-induced cells; shares compounds with KCNK3 inh; non-induced KCNK3 parental cells, FluxOR thallium flux; active compounds read low; thallium flux ratio (lower = more inhibition) at 10 µM; hit rate 40% among 2,400;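 active = thallium flux ratio, averaged over three wells, more than 5 SD below the buffer control mean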;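 note: host cells are CHO cells without KCNK3 induction; ratio is peak minus trough fluorescence over baseline then normalized to buffer controls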
# Starred values were filed as active, the others as inactive; i = inactive; x = no result given.
SMILES,KCNQ1 inh,Kir21 inh,KCNK3 inh,KCNK9 inh,KCNQ1 act,hERG protect,KCNK9 inh conf,Kir21 sel,KCNK9 uninduced,KCNK3 confirm,KCNK3 noninduced
O=C(Nc1ccccc1-c1nnc(SCc2ccccc2)o1)c1ccccc1,i,-0.11,i,i,i,-17,i,i,i,x,x
O=C(Nc1ccccc1N1CCN(c2ccc(F)cc2)CC1)c1ccccc1,i,-1.5,-14*,-10*,i,-4,i,i,29%*,125*,0.15*
N/C(=N\c1nc(CSc2ccc(Cl)cc2)cc(=O)[nH]1)Nc1cccc2ccccc12,i,0.01,i,i,i,-3,i,i,i,x,x
CC(C)(C)CC(=O)Nc1ccccc1N1CCN(c2ccc(F)cc2)CC1,i,0.03,-9*,-12*,i,-6,73%*,i,37%*,120*,0.14*
CCc1ccc(-c2cc(C)no2)cc1S(=O)(=O)N1CCOc2ccccc21,i,-0.5,-15*,-12*,i,-15,38%*,i,42%*,125*,0.14*
Cc1ccc(NC(=O)c2sc3ccccc3c2Cl)nc1,i,0.05,i,-15*,i,-6,56%*,i,30%*,87*,i
O=C(Oc1ccc2ccccc2c1Br)N1CCCCCC1,i,-1.5,i,-12*,i,-13,68%*,i,36%*,108*,i
COc1ccccc1-c1nn(Cc2ccccc2)cc1C(=O)NCC(c1ccco1)N1CCCC1 (stereo not drawn),x,x,i,x,x,x,x,x,x,x,x
CCCN(N=Nc1cccc([N+](=O)[O-])c1)c1cccc([N+](=O)[O-])c1,i,-0.03,-9.2*,-12*,i,-14,50%*,i,43%*,115*,i
Clc1ncnc2c1oc1ccccc12,i,1.5,i,i,i,-18,x,x,x,x,x
COc1ccccc1OCCCN1C(=O)C(=O)c2cccc(C)c21,i,0.77,-10*,-12*,i,-15,49%*,i,i,112*,i
Cc1cccc(-c2ocnc2C(=O)Nc2ccccc2NC(=O)c2ccccn2)c1,i,0.69,-9.7*,-11*,i,-9,36%*,i,29%*,109*,0.16*
Cc1cc(NC(=S)N(CCN2CCCCC2)Cc2ccco2)ccc1Cl,i,1.7,-11*,-8.2*,i,-13,25%*,i,28%*,108*,i
Cc1cc(C(=O)OC(C)C(=O)N2CCc3ccccc32)ccc1[N+](=O)[O-] (stereo not drawn),i,0.78,i,i,i,-11,i,i,i,x,x
CC(C)Oc1ccc(C(=O)/C(=C\c2cccs2)c2nc3ccccc3o2)cc1,i,0.81,i,i,i,-12,i,i,i,x,x
CCN(C(=S)NCc1ccccc1)c1cccc2ccccc12,i,-2,-13*,-18*,i,-11,64%*,i,46%*,101*,i
Cc1ccc(Cl)cc1N1CCN(C2CCCCC2NS(=O)(=O)c2ccccc2)CC1 (stereo not drawn),i,0.27,-9.3*,-17*,i,-10,54%*,i,43%*,112*,0.14*
C=CCOC(=O)C1=C(C)NC(SCC)=C(C#N)C1c1ccc(Cl)cc1 (stereo not drawn),9*,0.02,-8.8*,-8.4*,i,-3,i,i,40%*,116*,i
O=C(O)CSc1nc2ccccc2c(=O)[nH]1,i,-0.34,i,i,i,-8,x,x,x,x,x
Cc1cn(C2OC(COC(=O)c3ccccc3)C(OC(=O)c3ccccc3)C2OC(=O)c2ccccc2)c(=O)[nH]c1=O (stereo not drawn),i,2.8,-11*,-10*,i,-17,38%*,i,34%*,103*,0.16*
O=C(NCC(O)c1ccc([N+](=O)[O-])cc1)C1=COCCO1 (stereo not drawn),x,x,i,x,x,x,x,x,x,x,x
CCOC(=O)c1c(C)[nH]c(C(=O)Cn2c(=O)c3c(ncn3CC)n(Cc3ccccc3)c2=O)c1C,i,-1.7,i,i,i,-4,i,i,i,x,x
CCSc1nc2ccccc2n1CCOc1ccccc1,i,-1.2,-11*,-12*,i,-3,28%*,i,30%*,120*,i
O=C1c2ccccc2C(Nc2ccc3c(c2)OCCO3)N1c1ccccn1 (stereo not drawn),i,2.5,-9.6*,-15*,i,-10,52%*,i,47%*,103*,i
COc1ccc([N+](=O)[O-])c(S(=O)(=O)c2ccccc2)n1,i,-3.7,i,i,i,-8,x,x,x,x,x
SMILES,KCNQ1 inh,Kir21 inh,KCNK3 inh,KCNK9 inh,KCNQ1 act,hERG protect,KCNK9 inh conf,Kir21 sel,KCNK9 uninduced,KCNK3 confirm,KCNK3 noninduced
COc1cccc(C(=O)Nc2cccc(-c3nnc(-c4ccccc4)o3)c2)c1,i,-1.4,-10*,-8.4*,i,-16,46%*,i,30%*,103*,0.15*
CCC(C(=O)OCC(=O)Nc1ccc(F)cc1)c1ccccc1 (stereo not drawn),x,x,i,x,x,x,x,x,x,x,x
Cc1c(C(=O)O)cccc1-c1ccc(/C=N/Nc2ccc(Br)cc2)o1,i,0.39,i,i,i,-12,i,i,i,x,x
COc1ccccc1C(c1nnnn1Cc1ccco1)N1CCN(c2cccc(C)c2C)CC1 (stereo not drawn),i,-0.94,-11*,-14*,i,-8,43%*,i,38%*,130*,0.14*
S=C(Nc1ccccc1)N1CCOCCOCCN(C(=S)Nc2ccccc2)CCOCCOCC1,i,0.67,-9.1*,-11*,i,-5,28%*,i,i,96*,0.13*
COc1ccc(C)cc1NC(=O)C/C(C)=N/NC(=O)Cc1cccc2ccccc12,i,-2.1,i,i,i,-12,x,x,x,x,x
Cc1cc2cccc(C)c2nc1SCC(=O)NC1CCCCC1,i,-0.29,-9.5*,-12*,i,-2,i,i,i,92*,i
Cc1cc(C)c(S(=O)(=O)c2ccccc2)c(OC(=O)c2ccc(Cl)cc2Cl)n1,x,x,i,x,x,x,x,x,x,x,x
S=C(NCc1ccncc1)Nc1cc(Cl)cc(Cl)c1,i,0.24,i,i,i,-14,x,x,x,x,x
